Results published in ChEMBL document CHEMBL5352504, “PINK1-Dependent Mitophagy Inhibits Elevated Ubiquitin Phosphorylation Caused by Mitochondrial Damage” (J Med Chem, 2023).
Active and inactive are the calls of the source. No cut-off for these calls is given here.

How the values were obtained:
[1] = target: Serine/threonine-protein kinase PINK1, mitochondrial (Homo sapiens) (UniProt Q9BXM7); assay: Activation of PINK1 in human HeLa cells transfected with Parkin assessed as increase in Parkin phosphorylation at serine 65 at 50 uM incubated for 1 hr by Western blot analysis; format: cell-based
Sequence of Serine/threonine-protein kinase PINK1, mitochondrial (Homo sapiens) (Q9BXM7 whole entry): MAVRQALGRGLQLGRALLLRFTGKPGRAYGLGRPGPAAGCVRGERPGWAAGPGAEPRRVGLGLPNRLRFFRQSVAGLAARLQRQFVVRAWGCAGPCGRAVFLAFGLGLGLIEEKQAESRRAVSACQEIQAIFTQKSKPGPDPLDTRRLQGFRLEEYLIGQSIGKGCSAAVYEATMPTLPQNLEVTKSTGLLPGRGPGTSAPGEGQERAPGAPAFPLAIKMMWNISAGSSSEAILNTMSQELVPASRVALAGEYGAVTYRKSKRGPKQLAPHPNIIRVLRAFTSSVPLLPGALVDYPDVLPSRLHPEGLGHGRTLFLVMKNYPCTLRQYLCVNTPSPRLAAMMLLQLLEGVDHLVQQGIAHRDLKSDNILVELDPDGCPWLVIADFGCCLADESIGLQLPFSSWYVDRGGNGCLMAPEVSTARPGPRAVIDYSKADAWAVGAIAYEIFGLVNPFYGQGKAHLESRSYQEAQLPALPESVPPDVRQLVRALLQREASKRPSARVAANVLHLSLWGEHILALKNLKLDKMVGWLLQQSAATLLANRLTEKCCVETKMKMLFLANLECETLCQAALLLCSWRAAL
Procedure, shortened: (§1)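 HeLa cells transfected with Parkin were exposed to 50 μM compound for 1 h, with 10 μM CCCP for 3 h as a control. Cells were then lysed and immunoblotted for pSer65 Parkin, total Parkin, OPA1 and GAPDH (loading control). Untreated transfected and untransfected cells were included. Blots are representative of three repeat experiments.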

[2] = target: Serine/threonine-protein kinase PINK1, mitochondrial (Homo sapiens) (UniProt Q9BXM7); assay: Activation of PINK1 in human HeLa cells transfected with Parkin assessed as prevention of OPA1 cleavage at 50 uM incubated for 1 hr by Western blot analysis; format: cell-based; procedure, shortened: as §1
[3] = target: Serine/threonine-protein kinase PINK1, mitochondrial (Homo sapiens) (UniProt Q9BXM7); assay: Activation of human PINK1 in human HeLa cells overexpressing Parkin assessed as phosphorylation of ubiquitin at serine 65 at 50 uM and measured after 24 hr by Western blot analysis; format: cell-based
Procedure, shortened: (§2)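 Parkin-transfected HeLa cells received 50 μM compound for 24 h. They were then either lysed directly or given 10 μM CCCP for 3 h before lysis. Lysates were immunoblotted for Ser65-phosphorylated ubiquitin, OPA1 cleavage and GAPDH. Untreated transfected and untransfected cells served as references.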

HeLa [4] = assay: Inhibition of ubiquitin phosphorylation in CCCP stimulated human HeLa cells overexpressing Parkin assessed as reduction in CCCP-induced ubiquitin phosphorylation at serine 65 at 50 uM preincubated for 24 hrs followed by CCCP stimulation for 3 hr by Western blot analysis; format: cell-based; conditions: time 27.0 hrs; procedure, shortened: as §2
HeLa [5] = assay: Induction of mitophagy in human HeLa cells transfected with YFP-Parkin assessed as effect on mitochondrial fragmentation at 50 uM incubated for 24 hrs by Hoechst 33258 staining based immunofluorescence analysis; format: functional, cell-based
Procedure, shortened: (§3)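 YFP-Parkin-transfected HeLa cells were left untreated or exposed to 50 μM compound alone for 24 h. Cells were PFA-fixed, Triton-permeabilised and immunostained for pSer65-Ub and TOM20 with Hoechst. Confocal imaging assessed mitochondrial fragmentation, YFP-Parkin localisation and ubiquitin phosphorylation.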

HeLa [6] = assay: Induction of mitophagy in human HeLa cells transfected with YFP-Parkin assessed as effect on Parkin localization at 50 uM incubated for 24 hrs by Hoechst 33258 staining based immunofluorescence analysis; format: functional, cell-based; procedure, shortened: as §3
HeLa [7] = assay: Induction of mitophagy in YFP-Parkin-transfected human HeLa cells assessed as effect on ubiquitin phosphorylation at 50 uM incubated for 24 hrs by Hoechst 33258 staining based immunofluorescence analysis; format: functional, cell-based; procedure, shortened: as §3
HeLa [8] = assay: Induction of mitophagy in human HeLa cells transfected with YFP-Parkin assessed as parkin localization in mitochondria at 50 uM preincubated for 24 hrs followed by CCCP stimulation and measured after 1 hr hr by Hoechst 33258 staining based immunofluorescence analysis; format: functional, cell-based
Procedure, shortened: (§4)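 YFP-Parkin HeLa cells were pretreated with 50 μM compound for 24 h, then given 10 μM CCCP or niclosamide for 1 h. Cells were fixed in chilled 4% PFA, permeabilised with 0.1% Triton, blocked in BSA, then immunostained overnight at 4 °C for pSer65-Ub and TOM20 with Hoechst. YFP-Parkin was imaged by confocal microscopy (40× oil). pUb mitochondrial localisation was quantified from images.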

[9] = target: Serine/threonine-protein kinase PINK1, mitochondrial (Mus musculus) (UniProt Q99MQ3); assay: Activation of mouse PINK1 in mouse astrocytes assessed increase in ubiquitin serine 65 phosphorylation at 50 uM incubated for 24 hrs by ELISA analysis; format: cell-based; conditions: Astrocyte, filed as activator
Sequence of Serine/threonine-protein kinase PINK1, mitochondrial (Mus musculus) (Q99MQ3 whole entry): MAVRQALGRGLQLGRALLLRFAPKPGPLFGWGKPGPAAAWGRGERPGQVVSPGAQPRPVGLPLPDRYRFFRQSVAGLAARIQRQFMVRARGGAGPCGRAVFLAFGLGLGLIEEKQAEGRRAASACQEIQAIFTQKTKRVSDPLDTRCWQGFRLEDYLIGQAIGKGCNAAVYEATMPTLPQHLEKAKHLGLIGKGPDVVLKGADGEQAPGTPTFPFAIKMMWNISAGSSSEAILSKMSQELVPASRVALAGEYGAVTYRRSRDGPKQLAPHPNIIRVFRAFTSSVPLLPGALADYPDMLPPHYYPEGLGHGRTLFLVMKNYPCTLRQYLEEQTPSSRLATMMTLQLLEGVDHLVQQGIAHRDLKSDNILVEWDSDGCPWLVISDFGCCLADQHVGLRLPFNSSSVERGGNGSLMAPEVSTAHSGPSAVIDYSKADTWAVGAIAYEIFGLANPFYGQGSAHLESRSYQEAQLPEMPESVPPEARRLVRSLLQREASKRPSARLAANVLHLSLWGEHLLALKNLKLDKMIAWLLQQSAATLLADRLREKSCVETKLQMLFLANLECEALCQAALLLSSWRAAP
Procedure, shortened: (§5)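 Primary cortical astrocytes came from postnatal day 3 C57BL/6J pups and were used at 70–90% confluence (7–10 days in vitro). Lysates (HEPES/NP-40 lysis, pellet resuspended in RIPA) went to pS65-Ub ELISA. Signal was normalised per μg protein (BCA); mean ± SEM, n = 8.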

[10] = target: Serine/threonine-protein kinase PINK1, mitochondrial (Mus musculus) (UniProt Q99MQ3); assay: Activation of mouse PINK1 in mouse astrocytes assessed ubiquitin serine 65 phosphorylation at 50 uM preincubated for 24 hrs followed by valinomycin treatment for 5 hrs by ELISA; format: cell-based; conditions: Astrocyte, time 29.0 hrs; procedure, shortened: as §5
HeLa [11] = assay: Inhibition of CCCP-induced ubiquitin phosphorylation at serine 65 residue in human HeLa cells transfected with YFP-Parkin at 50 uM preincubated for 24 hrs followed by CCCP stimulation and measured after 1 hr hr by Hoechst 33258 staining based immunofluorescence analysis; format: cell-based; conditions: time 25.0 hrs; procedure, shortened: as §4
[12] = target: T1, Serine/threonine-protein kinase Pink1, mitochondrial (Tribolium castaneum) (UniProt D6WMX4); assay: Inhibition of recombinant Tribolium castaneum PINK1 using human Parkin as substrate assessed as substrate phosphorylation upto 100 uM
T1 sequence (whole entry): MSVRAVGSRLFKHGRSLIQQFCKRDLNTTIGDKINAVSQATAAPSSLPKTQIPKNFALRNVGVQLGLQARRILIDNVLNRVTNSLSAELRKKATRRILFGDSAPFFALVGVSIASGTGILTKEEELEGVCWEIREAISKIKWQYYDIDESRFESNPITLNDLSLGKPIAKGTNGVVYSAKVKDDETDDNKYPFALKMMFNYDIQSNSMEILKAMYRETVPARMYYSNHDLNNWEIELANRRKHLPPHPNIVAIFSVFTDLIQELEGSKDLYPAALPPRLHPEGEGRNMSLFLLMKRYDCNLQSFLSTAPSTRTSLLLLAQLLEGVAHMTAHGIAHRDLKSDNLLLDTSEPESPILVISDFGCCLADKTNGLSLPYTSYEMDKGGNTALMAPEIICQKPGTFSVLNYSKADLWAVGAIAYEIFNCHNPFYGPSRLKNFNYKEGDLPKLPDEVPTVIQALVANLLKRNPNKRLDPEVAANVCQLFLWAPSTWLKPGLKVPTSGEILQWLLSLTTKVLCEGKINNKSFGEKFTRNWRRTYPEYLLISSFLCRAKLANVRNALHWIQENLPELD

[13] = target: T1, Serine/threonine-protein kinase Pink1, mitochondrial (Tribolium castaneum); assay: Inhibition of recombinant Tribolium castaneum PINK1 using human ubiquitin as substrate assessed as substrate phosphorylation upto 100 uM
HeLa [14] = assay: Induction of mitochondrial membrane depolarization in human HeLa cells overexpressing Parkin assessed as inhibition of CCCP-induced OPA1 cleavage at 50 uM preincubated for 24 hrs followed by CCCP stimulation and measured after 3 hrs by Western blot analysis; format: functional, cell-based; conditions: time 27.0 hrs; procedure, shortened: as §2
HeLa [15] = assay: Induction of mitochondrial membrane depolarization in human HeLa cells overexpressing Parkin assessed as inhibition of niclosamide-induced OPA1 cleavage at 50 uM preincubated for 24 hrs followed by niclosamide stimulation and measured after 3 hrs by Western blot analysis; format: functional, cell-based; conditions: time 27.0 hrs
HeLa [16] = assay: Inhibition of CCCP-induced ubiquitin phosphorylation at serine 65 residue in human HeLa cells transfected with YFP-Parkin at 50 uM preincubated for 24 hrs followed by CCCP stimulation and measured after 1 hr hr by Western blot analysis; format: cell-based; conditions: time 25.0 hrs
Procedure, shortened: (§6)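 YFP-Parkin-transfected HeLa cells were pretreated with 50 μM compound (24 h per legend, 23 h per methods), then given 10 μM CCCP or niclosamide for 1 h. Lysis used AP buffer (Tris pH 7.5, IGEPAL, protease/phosphatase inhibitors). Blots were on PVDF, milk-blocked, primary antibody overnight at 4 °C, HRP detection; probed for pUb, LC3B-I/-II and α-tubulin.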

HeLa [17] = assay: Inhibition of niclosamide-induced ubiquitin phosphorylation at serine 65 residue in human HeLa cells transfected with YFP-Parkin at 50 uM preincubated for 24 hrs followed by niclosamide stimulation and measured after 1 hr hr by Western blot analysis; format: cell-based; conditions: time 25.0 hrs; procedure, shortened: as §6
HeLa [18] = assay: (§7) Induction of mitochondrial membrane depolarization in human HeLa cells transfected with YFP-Parkin assessed as prevention of CCCP induced mitochondrial membrane potential loss at 50 uM preincubated for 24 hrs followed by CCCP stimulation and measured after 1 hr by Hoechst 33258 staining based immunofluorescence analysis; format: functional, cell-based; conditions: time 25.0 hrs
Procedure, shortened: (§8)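 Mitochondrial membrane potential was read in YFP-Parkin HeLa cells pretreated with 50 μM compound for 24 h, then given 10 μM niclosamide or CCCP for 1 h. Medium was replaced with 5 nM TMRM plus Hoechst for 30 min at 37 °C in the dark. After a PBS wash, live cells were imaged by confocal microscopy at 37 °C, 5% CO2.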

HeLa [19] = assay: as §7, with “niclosamide” for “CCCP”; format: functional, cell-based; conditions: time 25.0 hrs; procedure, shortened: as §8
MEF [20] = assay: Induction of mitophagy in wild-type PINK1 harboring mouse immortalized MEF cells overexpressing HA-tagged Parkin assessed as increase in mitophagy at 5 uM incubated for 16 hrs by flow cytometry analysis; format: functional, cell-based
Procedure, shortened: (§9)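 Immortalised MEFs from PINK1 WT or KO mito-QC littermate embryos, overexpressing HA-Parkin, were treated for 16 h. Cells were trypsinised, fixed in 3.7% formaldehyde/200 mM HEPES pH 7.0 and analysed by flow cytometry (≥2 × 10^4 cells). Living cells were gated on scatter, and the untreated-condition gate was applied to all conditions. Percent cells undergoing mitophagy was taken from the GFP/mCherry ratio; n = 3, two-way ANOVA with Sidak test.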

MEF [21] = assay: Induction of mitophagy in PINK1 knockout mouse immortalized MEF cells overexpressing HA-tagged Parkin assessed as increase in mitophagy at 5 uM incubated for 16 hrs by flow cytometry analysis; format: functional, cell-based; procedure, shortened: as §9
HeLa [22] = assay: Inhibition of niclosamide-induced ubiquitin phosphorylation at serine 65 residue in human HeLa cells transfected with YFP-Parkin at 50 uM preincubated for 24 hrs followed by niclosamide stimulation and measured after 1 hr hr by Hoechst 33258 staining based immunofluorescence analysis; format: cell-based; conditions: time 25.0 hrs; procedure, shortened: as §4

## CC(C)Nc1ncnc2c1ncn2[C@@H]1O[C@H](CO)[C@@H](O)[C@H]1O
[1]; filed as activator
  Activity: Active
[2]
  Activity: inactive

## CNc1ncnc2[nH]cnc12
[1]
  Activity: inactive

## CC(C)(C)CNc1ncnc2c1ncn2[C@@H]1O[C@H](CO)[C@@H](O)[C@H]1O
[1]
  Activity: inactive
[2]
  Activity: inactive

## O=P(O)(O)OP(=O)(O)OP(=O)(O)OC[C@H]1O[C@@H](n2cnc3c(NCc4ccco4)ncnc32)[C@H](O)[C@@H]1O
[3]
  Activity: inactive
HeLa [4]
  inhibition: inactive

## CNc1ncnc2c1ncn2[C@@H]1O[C@H](CO)[C@@H](O)[C@H]1O
[1]; filed as activator
  Activity: Active
[2]
  Activity: inactive
HeLa [5]
  Activity: inactive
HeLa [6]
  Activity: inactive
HeLa [7]
  Activity: inactive
HeLa [8]
  Activity: inactive
[9]
  Activity: Active
[10]
  Activity: inactive
HeLa [11]
  inhibition: inactive

## O=P(O)(O)OP(=O)(O)OP(=O)(O)OC[C@H]1O[C@@H](n2cnc3c(NCc4ccccc4)ncnc32)[C@H](O)[C@@H]1O
[12]
  inhibition: inactive
[13]
  inhibition: inactive

## c1coc(CNc2ncnc3[nH]cnc23)c1
[3]
  Activity: inactive
HeLa [4]
  inhibition: inactive
[9]
  Activity: Active
[10]
  Activity: inactive

## OC[C@H]1O[C@@H](n2cnc3c(NCc4ccco4)ncnc32)[C@H](O)[C@@H]1O
[3]
  Activity: inactive
HeLa [4]
  inhibition: Active
HeLa [14]
  inhibition: inactive
HeLa [15]
  inhibition: inactive
HeLa [16]
  inhibition: Active
HeLa [17]
  inhibition: Active
HeLa [18]
  Activity: inactive
HeLa [19]
  Activity: inactive
HeLa [5]
  Activity: inactive
HeLa [6]
  Activity: inactive
HeLa [7]
  Activity: inactive
MEF [20]
  Activity: Active
MEF [21]
  Activity: inactive
[12]
  inhibition: inactive
[13]
  inhibition: inactive
HeLa [11]
  inhibition: Active
HeLa [22]
  inhibition: Active

## Oc1ccc(CCNc2ncnc3[nH]cnc23)cc1
[1]
  Activity: inactive
